Only some compounds are listed: those with a hit (about 1.1% of all), similar ones and a draw of the others.
A1 inh – caspase 3/7 activation in MEF A1-2A-BIM cells, primary screen, A1 inhibitor project, cell-based, luminescence, HTS | Caspase-Glo 3/7 luminescence, 3 h; percent of clofoctol response, vehicle zero | caspase activation, % (test concentration not listed) | hit rate 0.066% among 330,000;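 active means over half of replicate activation scores above 10%, or exactly half above 10 with the replicate mean above 10; inconclusive means replicate mean below 10 yet half the replicates above 10; inactive means over half of replicates below 10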
NPR2 activator – human GC-B receptor activators, primary screen, HEK293 GC-B cells, cGMP TR-FRET, EC30 CNP. Atrial natriuretic peptide receptor 2 (Homo sapiens), P20594. 0% at EC30 CNP, 100% saturating CNP. activation, % at 10 µM. hit rate 0.11% among 370,000. AID 1920062, 2024;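 active means activation at 10 µM reaching about 35% in either raw or pattern-adjusted values, limit read from the data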
GC-A act – GC-A stimulated cGMP production enhancers – HEK293 GC-A cells, cGMP TR-FRET, EC30 ANP, primary screen; activation, % at 10 µM; hit rate 0.14% among 370,000; 0% at EC30 ANP, 100% saturating ANP; AID 1671463, 2021; in the data active means activation above about 40%
Tb MetRS inh – T. brucei MetRS inhibitors, primary screen, biochemical, luminescence. methionyl-tRNA synthetase (Trypanosoma brucei brucei). purified T. brucei MetRS, ATP depletion, Kinase-Glo luminescence. inhibition, % at 11.9 µM. hit rate 0.4% among 360,000. AID 624268, 2012;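 active means inhibition above a per-plate cutoff of the control wells' mean inhibition plus 3 SD, cut at about 5.5% in these data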;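 further: 0% = DMSO wells median and 100% = median of wells with control inhibitor compound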
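Test system: purified T. brucei MetRS enzyme. Also added: ATP, methionine and E. coli bulk tRNA substrates. Compound: 11.9 µM single point. Schedule: 15 min enzyme-compound preincubation, 2 h reaction, 10 min detection, 25 °C. Signal: luciferase luminescence of residual ATP, Kinase-Glo. Evaluation: percent inhibition versus plate control medians. Controls: DMSO wells, low control.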
SKN-1 inh – suppressors of acrylamide-induced Pgst-4::GFP reporter in worms, primary screen, SKN-1 inhibitor project, whole organism, uHTS, GFP/RFP fluorescence ratio, strain VP596. inhibition, % at 21.8 µM. AID 624304, 2012. C. elegans VP596 Pgst-4::GFP/RFP ratio, 24 h. hit rate 0.49% among 360,000;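 active means interference check ratio from 0.5 to 1.5 plus GFP to RFP signal ratio inhibition reaching or exceeding a fixed threshold, cut at about 30% in these data, passing the limit was not always enough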
MT1-MMP act inh – blockers of MT1-MMP proenzyme processing, primary screen, HT1080 RFP-PRO-GFP cells, GFP/RFP fluorescence; GFP/RFP ratio change, % at 20 µM; hit rate 0.061% among 360,000; AID 651647, 2012; GFP/RFP ratio fluorescence, overnight; percent of plate control window, DMSO zero;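 active means GFP/RFP ratio change of at least 30% with cell ATP level not reduced by more than half and red fluorescence within 50% of control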
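Material: RFP-PRO-GFP reporter HT1080 cells. Dosing: single-point 20 µM compound, 1% DMSO. Controls: DMSO and RFP-L50D-GFP cell wells. Timing: cells overnight before dosing, compound overnight, 37 °C, 5% CO2. Measure: GFP/RFP fluorescence ratio.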
Active calls of the source: *; ? = inconclusive; · = no result given.

SMILES | A1 inh | NPR2 activator | GC-A act | Tb MetRS inh | SKN-1 inh | MT1-MMP act inh
Cc1cccc(/C=C/C(=O)c2ccc(NC3=NCCCS3)cc2)c1 | -3 | -1 | -11 | 0 | 60* | -10
CSc1nsc(SCc2ccc(F)cc2)n1 | 1 | -5 | 3 | 0 | 60* | 0
CC(NC(=O)COC(=O)COc1ccc(C(=O)c2ccccc2)cc1)c1ccccc1 (stereo not drawn) | -1 | 8 | 65* | -1 | 1 | 5
O=C(CSc1nc(-c2ccccc2)nn1C(=O)c1ccccc1)Nc1cccc([N+](=O)[O-])c1 | -1 | -5 | 4 | 18* | 18 | 1
CCO[C@@H]1OC(C(=O)NCc2nc3ccccc3[nH]2)=C[C@H](C)[C@H]1CCCO | 1 | 2 | 5 | 0 | -21 | 4
COC(=O)c1ccc(Cn2ccc3ccc(-c4ccc5ccn(C(=O)c6ccccc6C)c5c4)cc32)cc1 | · | 1 | -2 | · | · | ·
CCSc1nnc(-c2ccc(Cl)cc2Cl)o1 | -1 | -3 | 30 | -1 | 67* | -3
COc1ccc(-c2oc3ccc(-c4ccc5c(c4)OCO5)cc3c2C#CC2(O)CCCCC2)cc1 | 0 | -1 | -5 | 1 | -11 | 15
Fc1ccc(CSc2nnc(-c3ccco3)o2)cc1 | 0 | -1 | -5 | 0 | 71* | 1
Fc1cc(Br)ccc1COc1ccc(-c2nnco2)cc1 | -1 | -5 | 17 | 0 | 49* | 4
CC1(C)CC2(CCCN(C(=S)Nc3ccccc3)C2)CCO1 (stereo not drawn) | 0 | 0 | 3 | 2 | -7 | 14
Cc1c(C(=O)NC(Cc2ccccc2)c2nc3ccccc3[nH]2)cccc1[N+](=O)[O-] (stereo not drawn) | 1 | 1 | -11 | 0 | 1 | -12
C[C@H](NC(=O)c1[nH]cnc1C(=O)Nc1ccc(Cl)cc1)C(=O)OC(C)(C)C | 2 | · | · | 0 | 36* | 5
Cc1cccc(NC(=O)CSc2nc(C)nc3c2c(=O)n(C)c(=O)n3C)c1 | · | 10 | 6 | 1 | 15 | 2
CC[C@H](CCCCCCCn1ccc2ccccc21)CCC(=O)N(c1ccccc1)c1ccccc1 | · | 6 | 0 | · | · | ·
CC1=CC2(C(Cc3ccccc3)N(CC3CC3)C(=NC(=O)c3ccccc3)N2C(=O)OCc2ccccc2)n2c(=O)n(-c3ccccc3)c(=O)n2C1 (stereo not drawn) | · | -9 | -7 | · | · | ·
CCOC(=O)[C@]12CCCC3=C1N(CCC3)C(=O)[C@@H](CC(=O)N1CCCCC1)C2 | · | 5 | 3 | · | · | ·
O=C(CCN1CCC2CCC(C2)C1)c1ccc(F)cc1 (stereo not drawn) | · | -3 | 72* | 0 | 8 | 0
C=CCN1C(=O)[C@@H](CC(=O)N2CCN(C(=O)C3CC3)CC2)[C@]2(C(=O)OCC)CCCCC/C=C/12 | · | -2 | 4 | · | · | ·
N#C/C(=N\Nc1ccc([N+](=O)[O-])cc1)C(N)=S | -9 | 2 | -1 | 1 | 39* | 49
CCOc1c(Cl)cc(CNc2ccc(S(N)(=O)=O)cc2)cc1OC | 0 | -1 | 3 | -1 | 3 | 4
N/C(=N\OC(=O)c1ccc(Cl)cc1Cl)c1ccncc1 | -5 | -6 | 43* | -1 | 40* | 1
Fc1ccccc1CSCc1nc2ccccc2[nH]1 | -2 | -6 | 0 | 1 | 12 | 5
CCCC1CCC2(CC1)CCC2OC(=S)Nc1ccccc1 (stereo not drawn) | · | 4 | 1 | · | · | ·
COCc1cc(C)nc(SCC(=O)Nc2ccc(C)c(C)c2)c1C#N | 0 | 5 | -1 | 0 | 45* | -5
SMILES | A1 inh | NPR2 activator | GC-A act | Tb MetRS inh | SKN-1 inh | MT1-MMP act inh
Cc1ccc(CNc2nc(-c3cccnc3)nc3ccccc23)cc1 | 0 | 57* | 56* | 0 | 8 | 2
CC(=O)Nc1ccc(Nc2nc(C)c([N+](=O)[O-])c(Nc3ccccc3)n2)cc1 | 0 | 58* | 56* | 0 | 9 | -8
N#Cc1ccc(/C=C2\CC3(OC(=O)c4ccc(F)cc4)CCCN2C3)cc1 (stereo not drawn) | · | -15 | -5 | · | · | ·
Cc1ccc(Cn2ncc(Cl)c(Cl)c2=O)cc1 | -1 | -4 | 5 | 0 | 1 | -5
O=C(CCCn1c(=S)[nH]c2ccc(Br)cc2c1=O)NCc1ccccn1 | 0 | -5 | -4 | 0 | 1 | -1
N#C/C(=C\c1ccc(O)c(O)c1)C(=O)c1ccc(O)c(O)c1 | -4 | 3 | 0 | 1 | 9 | -1
CCC(C)n1cnc2c(c1=O)c1nc3ccccc3nc1n2Cc1ccc(OC)cc1 (stereo not drawn) | 0 | 54* | 53* | 0 | 31 | 0
O=C(N/N=C/c1cccnc1)c1cc(-c2ccccc2Cl)nc2ccccc12 | 0 | -2 | -2 | 7.1* | -4 | -10
Brc1ccccc1CN1CCN(Cc2c[nH]c3ccccc23)CC1 | 2 | -14 | -14 | · | · | ·
Cc1c2ccccc2nc2ccccc12 | 0 | 4 | -2 | 0 | 3 | 0
Cc1ccc(NC(=S)Nc2ccc3cn[nH]c3c2)cc1C | 0 | -1 | 2 | 0 | 0 | -1
Cc1ccc(OCC(C)CN2CCC(C(O)(c3ccccc3)c3ccccc3)CC2)cc1 (stereo not drawn) | · | -5 | -14 | · | · | ·
COC(=O)c1ccc(Cn2ccc3ccc(-c4ccc5ccn(C(=O)c6cccc(OC)c6)c5c4)cc32)cc1 | · | 2 | -2 | · | · | ·
Cc1ccc(C(=O)NC2CCN(CCCC(=O)c3ccc(F)cc3)CC2)cc1 | 0 | -8 | 7 | -1 | 14 | 4
c1cncc(-c2nc(NCc3ccc4c(c3)OCO4)c3ccccc3n2)c1 | -1 | 59* | 53* | 2 | 18 | -4
Cn1cnc([N+](=O)[O-])c1Sc1nc(N)nc2c1ncn2Cc1ccccc1 | · | 44* | 36 | 0 | 20 | 5
O=c1[nH]c(Nc2ccc(F)cc2)cc2ccccc12 | 0 | -10 | -4 | 17* | -2 | -23
O=C1N/C(=C\c2ccc(O)cc2)C(=O)c2ccccc21 | -1 | · | · | 7.8* | 12 | 0
CCn1c(SCC(=O)Nc2ccc(C(C)C)cc2)nnc1-c1ccc(C(C)(C)C)cc1 | · | 7 | 2 | · | · | ·
Cc1ccc(C=Cc2ccccn2)cc1 | · | 0 | 0 | 0 | 43* | 3
CCN(CC)C(=O)Oc1ccc(Cl)c2ccccc12 | 2 | 0 | -5 | -1 | 16 | 4
Nc1nc2c(ncn2[C@@H]2O[C@H](CNCC3=Cc4cc(O)ccc4OC3)[C@@H](O)[C@H]2O)c(=O)[nH]1 | · | 39* | 47* | 0 | 4 | 1

Assay outcomes from PubChem.
